HSV augment – HSV replication enhancement. maximum fold increase. 220,000 compounds, 0.005% hits. HSV replication augmentation in cells, fold increase. AID 1956; in the data active = maximum fold increase above about 1.5; tested in PC3 cells
bCat nuc transl – beta-catenin nuclear translocation modulation; HeLa beta-catenin nuclear translocation, immunofluorescence imaging; nuclear translocation activity, % at 5 µM; 190,000 compounds, 0.3% hits; AID 1665;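 active = nuclear translocation activity above 50% at 5 µM, with a well cell count of 50 or more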;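 note: per-cell ratio of nuclear to cytoplasmic median beta-catenin stain intensity; plate controls were DMSO negative control for no effect and GSK-3 inhibitor IX positive control for full effect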
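Technique: fluorescence imaging of beta-catenin antibody stain plus DAPI / Material: human HeLa cell line / Incubation: compound treatment 24 h, 37°C, 5% CO2 / Read-out basis: % activation of per-cell nuclear versus cytoplasmic median beta-catenin signal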
MT stabilize HCS – microtubule stabilization, imaging screen; HeLa tubulin immunostaining HCS, 24 h; share of cells brighter than vehicle mean+2SD; % tubulin-high responders, % at 10 µM; 200,000 compounds, 0.83% hits;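 active = plate Z-score above 3 for both tubulin-high and condensed-nucleus cell shares, with cell loss under 80%, at 10 µM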;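 note: anti alpha tubulin signal scored within the nucleus-defined area of each cell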
Dynein cargo inh – dynein cargo transport inhibition; z-score, hits read low; 220,000 compounds, 0.47% hits; 3617.4 mouse cells, GR-EGFP nuclear translocation imaging; test concentration mostly 20 µM; stimulated with dexamethasone, 1 µM; active compounds read low;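 active = plate z-score of nuclear minus cytoplasmic receptor signal below a set negative limit, without overly bright fluorescence or cell loss, cut at about -3.5 in these data, passing the limit was not always enough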;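 note: z-score of nuclear minus cytoplasmic ring GR-EGFP intensity difference per well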
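Buffer or medium: tet-free, stripped-serum medium; reagent: dexamethasone at 1.0 µM final, 30 min; incubation: 48 h induction, 1 h compound, 30 min dex at 37 °C; measured by: formaldehyde fixation, Hoechst nuclear stain, 10x automated fluorescence imaging; read-out: nuclear-to-cytoplasmic GR-EGFP distribution per well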
L major viab – inhibitors of Leishmania major promastigote growth. Leishmania major promastigotes, resazurin fluorescence viability. inhibition, % at 10 µM. AID 1063. 200,000 compounds, 9% hits; in the data active = inhibition above about 50%;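 note: promastigotes grown with compound for 44 hours at 28 °C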
Active calls of the source: *; i = inactive; · = no result shown. An excerpt weighted towards active compounds, which were near 8.9% of everything screened.

SMILES | HSV augment | bCat nuc transl | MT stabilize HCS | Dynein cargo inh | L major viab
O=C(N/N=C/c1cccc(C(F)(F)F)c1)c1cc2c(s1)-c1ccccc1CC2 | i | 2 | 14 | -0.091 | -11
CCCCOc1ccc(C(=O)Nc2cccc(C)n2)cc1 | · | 0 | 3 | -0.54 | -9
Cc1ccc(C(=O)Nc2ccc3c(c2)CCC3)cc1 | i | 0 | 2 | 1 | -1
CC(OC(=O)c1ccc2c(=O)n3c(nc2c1)CCCCC3)C(=O)Nc1ccc(F)cc1Cl (centres undefined) | i | · | 3 | 0.61 | 56*
COc1cccc(N2C(=O)CC(N3CCN(CCN=CC4=C(O)CC(C)(C)CC4=O)CC3)C2=O)c1 (centres undefined) | i | 0 | 4 | 2 | -4
N#Cc1cnc(Sc2ccccc2)nc1 | i | -2 | 2 | 0.34 | 6
COc1ccc(CN2CCCC(CNC(=O)c3ccc(F)cc3)C2)c(F)c1 (centres undefined) | i | 1 | 1 | 0.65 | 89*
N#CC(C#SN)=C1CCCCC1 | i | -5 | 4 | 0.25 | -6
O=C1CN(C(=O)COc2ccc(F)cc2Cl)c2ccccc2N1 | i | 1 | · | 0.33 | ·
O=C(Cn1c(C(=O)N2CCN(C3CCCC3)CC2)cc2sccc21)c1ccccc1 | i | -2 | 2 | -0.53 | 93*
C/C(=N\S(=O)(=O)c1ccc(C)cc1)N1CCCCC1 | i | 1 | 3 | 0.13 | -5
O=C(CCNc1cc(Cl)cc(Cl)c1)c1ccco1 | i | -2 | 2 | 0.34 | 10
COc1cccc(S(=O)(=O)Nc2ccc3sc(C)nc3c2)c1 | i | · | 2 | 0.64 | 0
CN(Cc1nc(-c2cccnc2)no1)S(=O)(=O)c1ccccc1 | i | · | 2 | 0.78 | -2
CCCN(CCC)C(=O)c1ccccc1C(=O)N(CCC)CCC | i | 5 | 3 | -0.52 | -5
CN(C)c1cccc2c(S(=O)(=O)Nc3ccccn3)cccc12 | i | -1 | 2 | -0.62 | -4
COc1ccc(/C=C2\SC(=O)N(CCNC(=O)Cc3coc4cc(OC)ccc34)C2=O)cc1 | i | · | 3 | 1.3 | 59*
COC(=O)N/N=C/c1cc(C)n(-c2cccc3ccccc23)c1C | i | -1 | 3 | 0.023 | 67*
COc1ccc(S(=O)(=O)N2CCCCC2)cc1NC(=O)C1CCCO1 (centres undefined) | i | -2 | 3 | -0.27 | -2
Cc1ccc(C(C(=O)NC(C)(C)C)N(CC2CCCO2)C(=O)Cn2nnc(-c3ccc(C)o3)n2)cc1 (centres undefined) | i | -6 | 5 | 0.64 | 54*
COc1cc(OC)cc(-c2nnc(Nc3nc4c(F)cccc4s3)o2)c1 | i | -2 | 2 | 0.41 | -7
Cc1ccc(S(=O)(=O)NC2(C(F)(F)F)NC(=O)N(C)C2=O)cc1 (centres undefined) | i | 0 | 3 | -0.27 | -8
CNc1nc(SCc2ccc(C)cc2)nc2c1CCCC2 | i | 1 | 2 | 0.03 | 100*
COc1ccc(CCN=C(NS(=O)(=O)c2ccccc2)c2ccccc2)cc1OC | i | -3 | 4 | -0.58 | -6
CCCCOc1ccc(C(=O)CCN2CCOCC2)cc1 | i | 1 | 2 | -3.2 | 76*
SMILES | HSV augment | bCat nuc transl | MT stabilize HCS | Dynein cargo inh | L major viab
COc1cccc(-c2noc(-c3cccs3)n2)c1 | i | -1 | 2 | -1 | 1
C[C@@H](O)[C@H]1C(=O)N2C(C(=O)O)=C(S[C@@H]3CN[C@H](C(=O)N(C)C)C3)[C@H](C)[C@H]12 | i | · | · | · | ·
CN(c1ccccc1C(=O)Nc1ccc(S(=O)(=O)N2CCOCC2)cc1)S(=O)(=O)c1ccccc1 | i | 2 | 5 | 3.4 | 91*
COCCN1CSC(=S)N(Cc2ccco2)C1 | i | 2 | 9 | -2.2 | 85*
CCCc1nnc(NC(=O)C(=O)NCCN(CC)CC)s1 | i | -4 | · | 1 | ·
CCOC(=O)c1c(C)c(-c2ccccc2)n(CC(=O)NCCC(C)C)c1C | i | 2 | 4 | 0.35 | -7
O=C(NCCCN1CCCCC1)c1ccc2c(=O)n(CCc3ccccc3)c(=O)[nH]c2c1 | · | -2 | 4 | -0.041 | 57*
COc1cc2cc(CN(Cc3cccs3)C(=S)Nc3ccc(C)cc3)c(=O)[nH]c2cc1OC | · | 2 | 4 | 2.6 | 98*
C/C(=N\NC(N)=O)c1ccc(-n2ccnc2)cc1 | i | 2 | 3 | -0.65 | -5
COc1cc(OC)c(C2=NOC(C(=O)NCc3ccc4c(c3)OCO4)C2)cc1Cl (centres undefined) | i | · | 23* | 0.51 | -1
COc1ccc(NC(=O)CS(=O)CC(=O)NCc2cccc(C(F)(F)F)c2)cc1 (centres undefined) | i | 2 | 2 | 0.063 | -8
COc1cc(OC)cc(-c2nnc(SCC(=O)N3CCCc4ccccc43)o2)c1 | i | -2 | 3 | -0.18 | -2
COc1ccc(CNC(=O)C(=O)NCC(c2ccco2)N2CCOCC2)cc1 (centres undefined) | i | 1 | 2 | -1.3 | -6
c1ccc(-c2cc3nccc(-c4ccccn4)n3n2)cc1 | i | 0 | 9 | 0.36 | 8
O=C1C=C(NCCN2CCOCC2)C(=O)c2cnccc21 | i | 6 | 23 | -2.3 | 99*
c1ccc2c(c1)[nH]c1c(NCC3CCCO3)ncnc12 (centres undefined) | i | 0 | 5 | 0.99 | 86*
CC(C)CNC(=O)c1cccc(NC(=O)C(C)C)c1 | i | -1 | 2 | -0.9 | -5
O=C(Nc1ccc(NC(=O)C2CCCCC2)nc1)c1ccco1 | i | 1 | 2 | -0.34 | 86*
COc1cc2c(cc1OC)C(c1cccs1)N(C(=O)c1cccnc1)CC2 (centres undefined) | i | 53* | 17* | 0.3 | 0
Oc1c(I)cc(Cl)c2cccnc12 | · | -1 | 3 | 0.62 | -4
CC1(C)C2CC=C(/C=N/NC(=O)c3ccccc3Br)C1C2 (centres undefined) | i | -1 | 5 | 0.97 | 100*
CCC(CC)c1nc2ccccc2c(=O)[nH]1 | i | -1 | 2 | 0.1 | -6
CCOc1ccccc1NC(=O)C(NCC1CCCCC1)c1ccccc1 (centres undefined) | i | -6 | 1 | 0.067 | 27
CC(C)COC(=O)NCC12C=CC(O1)C1C(=O)N(c3ccc(Cl)cc3)C(=O)C12 (centres undefined) | i | · | 4 | -0.17 | -9
CCC(=O)c1cc(F)c(N2CCN(S(=O)(=O)c3ccccc3)CC2)cc1C | i | -4 | 2 | -1.2 | 64*
CCCN1CCC(=NNc2ccc(S(=O)(=O)N3CCOCC3)cc2[N+](=O)[O-])CC1 | i | 120* | 14* | 0.78 | 100*
CC(C)Oc1cccc(C(=O)C2CCCN(Cc3cccn3-c3ccccn3)C2)c1 (centres undefined) | i | 0 | 5 | -1.2 | 98*
C/C(=N\NC(=O)c1nn(C)cc1Br)c1ccncc1 | i | -1 | 1 | -0.82 | 16
Cc1ccc(C2=NN(C(=S)Nc3ccccc3)C(c3ccco3)C2)cc1 (centres undefined) | i | -2 | 2 | 0.073 | 56*
Cc1ccccc1-c1ncc(CN2CCN(C3CCCCC3)C(CCO)C2)cn1 (centres undefined) | i | 0 | 1 | 0.23 | 56*

Bioassay records from PubChem BioAssay.
